Drawing on ChEMBL document CHEMBL1131090, “Discovery of N-[2-[5-[Amino(imino)methyl]-2-hydroxyphenoxy]-3, 5-difluoro-6-[3-(4, 5-dihydro-1-methyl-1H-imidazol-2-yl)phenoxy]pyridin-4-yl]-N-methylgl y cine (ZK-807834): a potent, selective, and orally active inhibitor of the blood coagulation enzyme factor Xa” (J Med Chem, 1998), this text covers concentration, PT extension and Ki for one compound.

By Ki is commonly meant a measure of affinity in units of concentration, obtained from inhibition or displacement. Low values mean tighter binding, high ones weaker binding.

A short description of series [1]: plasma concentration was measured against the Nonhuman primates (baboon) using FXa inhibition assay after 1 hr; uM. It is filed as ADME, organism-based, Papio. The procedure, abridged:
(§1)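 Baboons received a 10 mg/kg oral dose in 1.5% carboxymethylcellulose plus 1% Tween 80 via nasogastric tube (2–4 animals per compound). Plasma inhibitor concentration was determined at the stated times by FXa inhibition assay.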

Series [2] is described as follows: plasma concentration was measured against the Nonhuman primates (baboon) using FXa inhibition assay after 2 hr; uM. It counts as ADME, organism-based, Papio. The gist of the method: as §1
Series [3] can be described thus: plasma concentration was measured against the Nonhuman primates (baboon) using FXa inhibition assay after 3 hr; uM. It is filed as ADME, organism-based, Papio. The procedure, abridged: as §1
Series [4] is described as follows: plasma concentration was measured against the Nonhuman primates (baboon) using FXa inhibition assay after 4 hr; uM. It counts as ADME, organism-based, Papio. The procedure, abridged: as §1
A short description of series [5]: plasma concentration was measured against the Nonhuman primates (baboon) using FXa inhibition assay after 6 h; uM. It is filed as ADME, organism-based, Papio. The gist of the method: as §1
Series [6] in a line: Inhibitor plasma concentration was measured in dogs on 10 mg/kg oral dosing after 1 hr administration; uM. The following applies: dog. On the set-up: dose 10 mg/kg, route oral. It counts as ADME, organism-based, Canis lupus familiaris. The procedure, abridged: (§2)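 Conscious beagles (10–16 kg) were given 10 mg/kg by oral gavage as homogeneous solutions in aqueous acid (n = 3). Plasma inhibitor concentrations were measured at the stated times by an ex vivo FXa inhibition activity assay. For ester/acid pairs, the value is the total ester plus acid concentration.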

A short description of series [7]: Inhibitor plasma concentration was measured in dogs on 10 mg/kg oral dosing after 2 hr administration; uM. It is filed as ADME, organism-based, Canis lupus familiaris. On the set-up: dose 10 mg/kg, route oral. The following applies: dog. The procedure, abridged:
as §2

Series [8] is described as follows: Prothrombin time concentration to give a 2-fold extension activity against pooled lyophilized human plasma. It counts as functional. The gist of the method: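 Prothrombin time was measured in pooled lyophilized human plasma with Thromboplastin IS on an automated coagulation analyzer. The value is the inhibitor concentration that doubles PT.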
The target in the next series is Prothrombin (Homo sapiens, UniProt P00734). Briefly: Inhibitory potency was measured against human thrombin. The gist of the method:
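Purified human thrombin (16 nM final) was assayed chromogenically with S-2302 (300 μM final) in 50 mM Tris-HCl pH 7.5, 150 mM NaCl, 2.5 mM CaCl2, 0.1% PEG 6000 at room temperature. Varying inhibitor concentrations were tested at a substrate level equal to Km, assuming a competitive mechanism, to derive Ki.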

A further series has as its target T1, Serine protease 1 (Bos taurus, UniProt P00760).
T1 sequence (P00760 whole entry): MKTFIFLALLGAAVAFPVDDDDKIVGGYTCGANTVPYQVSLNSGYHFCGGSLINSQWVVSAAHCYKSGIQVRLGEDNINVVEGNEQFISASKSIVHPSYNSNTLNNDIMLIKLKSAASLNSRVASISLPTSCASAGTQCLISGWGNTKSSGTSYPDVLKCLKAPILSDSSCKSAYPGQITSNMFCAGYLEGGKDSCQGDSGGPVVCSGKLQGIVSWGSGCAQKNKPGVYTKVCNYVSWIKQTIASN
Kind of series: Inhibitory potency was measured against bovine trypsin.

Series [9] is described as follows: Inhibitor plasma concentration was measured in dogs on 10 mg/kg oral dosing after 4 hr administration; uM. The following applies: dog. It is filed as ADME, organism-based, Canis lupus familiaris. On the set-up: dose 10 mg/kg, route oral. The procedure, abridged: as §2
The nature of series [10]: plasma concentration was measured against the Nonhuman primates (cynomolgus monkey) using HPLC after 1 hr; uM.
Series [11] in a line: plasma concentration was measured against the Nonhuman primates (cynomolgus monkey) using HPLC after 2 hr; uM.
The nature of series [12]: plasma concentration was measured against the Nonhuman primates (cynomolgus monkey) using HPLC after 3 hr; uM.
Series [13] is described as follows: plasma concentration was measured against the Nonhuman primates (cynomolgus monkey) using HPLC after 4 hr; uM.

The structures appear in SMILES notation.

Regarding `CN1CCN=C1c1cccc(Oc2nc(Oc3cc(C(=N)N)ccc3O)c(F)c(N(C)CC(=O)O)c2F)c1` [FIDEXABAN], the figures for the concentration at 1 h in series [1], in series [6] and in [10] were 300 nM, 3000 nM and 200 nM, respectively. Besides, the concentration at 2 h in [2] was 600 nM; in series [7], 2100 nM; in series [11], 500 nM. Further, the concentration at 3 h in [3] is 900 nM; in series [12], 700 nM. Further, the concentration at 4 h in [4] amounted to 1100 nM; in series [9], 700 nM; in series [13] it was 1200 nM. Also, the concentration at 6 h in [5] amounted to 1000 nM. Further, the PT extension in [8] is listed as 230 nM. Further, the figures for the Ki at Prothrombin and at Serine protease 1 were 2 µM and 0.28 µM, respectively.
